Only some compounds are listed: those with a hit (about 6.3% of all), similar ones and a draw of the others.
SF1 activator = SF-1 (human) activation | AID 522 | activation, % at 10 µM | 1.9% of 65,000 active | CHO-K1 Gal4-SF-1 LBD luciferase reporter; % increase over DMSO SF-1-specific signal;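 active = activation above the mean activation of all tested compounds plus 3 SD, cut at about 50% in these data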
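Compound – one dose, 10 µM compound, 1% DMSO · Test system – transient Gal4-SF-1 LBD reporter, CHO-K1 · Input – 4,000 cells in each well · Read-out basis – percent activation relative to DMSO median and mock-transfected background · Replicates – single measurement per compound · Technique – steady-glow luciferase luminescence, read after 15 min reagent incubation · Timing – 20 h compound treatment, 37 °C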
RORA act = RORA (human) activation. P35398. CHO-K1 Gal4-RORA LBD luciferase reporter, luminescence; percent increase over mock-subtracted basal signal. activation, % at 10 µM. 1.5% of 65,000 active;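 active = activation above the mean of all tested compounds plus 3 SD, cut at about 49% in these data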;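 also: 0% = DMSO-treated RORA cells and 100% = added signal equal to DMSO minus mock-transfected cells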
M1 agonist = M1 muscarinic receptor agonism. 3% of 64,000 active. B-score at 10 µM. CHO-M1 cells, Fluo-4 calcium fluorescence, agonist mode; active compounds read high;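 active = fluorescence rise, raw or as B-score row- and column-corrected plate score, outside the 99.7% band of its plate's samples, either direction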
M1 antagonist = M1 muscarinic receptor (rat) antagonism. 3.4% of 64,000 active. CHO-M1 cells, Fluo-4 calcium, ACh EC80 antagonist mode; active compounds read low. AID 628. B-score at 10 µM;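 active = calcium fluorescence response, raw or row-and-column corrected B-score, differing from the plate sample mean either way at a set confidence level, mostly lower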
Target sequence (P08482 whole entry, looked up): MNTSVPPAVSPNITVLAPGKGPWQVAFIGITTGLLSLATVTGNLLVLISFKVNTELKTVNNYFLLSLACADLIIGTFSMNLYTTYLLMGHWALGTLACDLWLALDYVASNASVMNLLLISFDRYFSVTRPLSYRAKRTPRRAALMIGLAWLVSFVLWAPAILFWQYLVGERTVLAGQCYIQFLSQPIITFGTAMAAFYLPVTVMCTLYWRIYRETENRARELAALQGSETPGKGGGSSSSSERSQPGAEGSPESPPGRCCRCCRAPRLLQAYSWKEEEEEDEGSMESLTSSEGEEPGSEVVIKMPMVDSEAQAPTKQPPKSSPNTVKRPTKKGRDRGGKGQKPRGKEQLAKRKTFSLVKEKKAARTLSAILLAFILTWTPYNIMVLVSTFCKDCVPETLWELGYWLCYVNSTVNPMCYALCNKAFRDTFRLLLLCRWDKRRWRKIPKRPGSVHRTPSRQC
MT1-MMP txn act = MT1-MMP promoter transcription activation. HT1080 MT1-MMP promoter luciferase reporter, luminescence, overnight; active compounds read high. activation factor at 10 µM. 0.16% of 86,000 active. AID 750;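 active = activation factor of at least 2 for MT1-MMP transcription at 10 µM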
M1 ag confirm = rat M1 muscarinic agonism, confirmation. shares compounds with M1 agonist. CHO-M1 cells, Fluo-4 calcium fluorescence, agonist mode; actives lie on both sides. fluorescence change (max-min) at 10 µM. 19% of 1,700 active. AID 1488;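 active = fluorescence change differs from the solvent-only DMSO control mean at a set confidence level in both duplicate runs; inconclusive = differs from solvent-only control mean in just one of two runs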;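 also: an EC20 dose of acetylcholine follows compound addition during the same imaging run; raw fluorescence intensity difference in instrument units with no normalization to controls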
M4 agonist ctr = rat M4 muscarinic agonism, M1 counter-screen | fluorescence change (max-min) at 10 µM | CHO M4/Gqi5 cells, Fluo-4 calcium fluorescence, agonist mode; actives lie on both sides | 9% of 1,700 active | AID 1741 | shares compounds with M1 agonist;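 active = fluorescence change differing from the plate's solvent-only control wells at 99.7% confidence in both duplicates, whether higher or lower; inconclusive = differs from solvent controls in only one of two duplicates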
* = called active by the depositor; u = inconclusive; x = not tested or not shown.

SMILES	SF1 activator	RORA act	M1 agonist	M1 antagonist	MT1-MMP txn act	M1 ag confirm	M4 agonist ctr
CCOC(=O)C1=NN(N=O)C2(CC(=O)N(c3cc(C)cc(C)c3)C2=O)C1 (configuration not stated)	x	x	x	x	1	x	x
Cc1ccc(-c2c3c(=O)n(C)c(=O)n(C)c3cn2Cc2ccccc2)cc1	x	x	x	x	1.1	x	x
Cc1ccc(O)c(NC(=O)c2cccc(NC(=O)c3ccco3)c2)c1	5	-1	2.6*	0.68	1.4	-26*	-53
COc1ccc(CCNc2oc(Cc3ccccc3)nc2C#N)cc1OC	26	1	6.5*	-0.39	1	-31*	u
CCOc1ccccc1NC(=O)c1ccc(F)c(S(=O)(=O)N2CCC3(CC2)OCCO3)c1	12	22	0.77	-0.64	1.2	x	x
O=C(Cn1ncc2c(=O)oc3ccccc3c21)N1CCN(C(=O)c2ccco2)CC1	-8	-9	-0.35	-0.51	1.2	x	x
CC(=O)OCn1nnc2ccccc2c1=O	-1	8	0.52	0.42	1.1	x	x
Cc1ccc(C(=O)CSc2nnc(-c3ccco3)n2Cc2ccccc2)cc1	23	9	-0.011	-1.2	1.5	x	x
CC(NC(=O)c1cc(-c2ccc(Br)cc2)on1)c1ccccc1 (configuration not stated)	10	-4	-0.0056	-0.52	1.2	x	x
O=C(CN1CCN(S(=O)(=O)c2cc(Cl)ccc2Cl)CC1)Nc1ccc2c(c1)OCCO2	-5	1	4.1*	0.58	1.3	-31*	u
COc1cccc(-c2ccc(-c3noc(-c4ccccc4F)n3)c(OC)n2)c1	-11	14	15*	0	1.2	16	-46
CN(C)c1ccc(N/C=C/C(=O)c2ccccc2)cc1	-66	-29	2.5*	-0.065	0.1	u	-8.6
c1ccc(-c2nc(NCCCN3CCOCC3)c3ccccc3n2)cc1	6	-4	2.6*	-0.15	1.1	-8.4	-11
CCCC(=O)Nc1ccc(C(=O)O)cc1NC(=O)CCC	-7	-7	0.39	0.12	1	x	x
CC(=O)Nc1nc2n(n1)C(c1ccccc1)C=C(c1ccccc1)N2 (configuration not stated)	13	-17	20*	0.27	1.1	132*	97
CC(C)C(c1nnnn1C1CCCC1)N(C)C1CCCCC1 (configuration not stated)	-16	7	9.7*	-0.09	1.1	-3.3	-17
COc1ccc(NC(=O)c2oc3ccc(S(=O)(=O)N4CCC5(CC4)OCCO5)cc3c2C)cc1	12	29	13*	-2.2	1	u	-27
COc1ccccc1NC(=O)c1ccccc1-c1nc(-c2ccccc2OC)no1	-5	-6	7.3*	-1.4	1.3	-29*	-50
CCOC(=O)c1c(C)n(C)c2ccc(OCC(O)Cn3nc(C)cc3C)cc12 (configuration not stated)	-11	-11	2.7*	-0.36	1.1	u	-40
O=C(c1oc2ccccc2c1CSCc1ccccc1)N1CCN(c2ncccn2)CC1	-22	-22	7*	-0.74	1.1	-7.6	u
Cc1n[nH]c(C)c1S(=O)(=O)N(CC(=O)NC1CCCC1)c1ccc(C(C)C)cc1	-8	2	3.9*	-0.22	1.2	-19	-48
COc1ccccc1N(C)S(=O)(=O)c1ccc(C(=O)OCC(=O)NCc2ccco2)cc1	12	9	6.9*	-0.65	1.1	-19	-38
CCOC(=O)c1ccc(Nc2cc(C)nc3ncnn23)cc1	-15	-6	-1.3	-0.37	1.1	x	x
COc1ccc(Cc2nnc(SCC(=O)Nc3nc(C)cs3)o2)cc1	-2	-18	-0.47	1	1.1	x	x
Cc1nnc(SC(C)C(=O)Nc2ccc(S(=O)(=O)N3CCCCCC3)cc2)s1 (configuration not stated)	4	-4	-2.5*	0.053	0.9	u	u
